Data on two compounds can be found in ChEMBL document CHEMBL1122273, “5-sulfamoylorthanilic acids, a sulfonamide series with salidiuretic activity” (J Med Chem, 1983).

Experiment [1] concerns Canis familiaris. Put plainly: Urinary excretion collected at 1-24 hr time after oral administration in dog (four animals per dose) at dose 1.56 mg/kg. The class given is functional, Canis lupus familiaris, Urine. The method, boiled down: (§1)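 Trained male beagles, four per dose, fasted 24 h with tap water ad libitum. After bladder emptying, given 20 mL/kg tap water by stomach tube, then 4 mL/kg at each hourly catheterization; 2 h control collection, then oral dosing. Urine volume and Na⁺ (flame photometry) reported for 1–6, 7–24 and 1–24 h post-dose periods.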

Experiment [2] relates to Canis familiaris. Put plainly: sodium excretion collected at 7-24 hr time after oral administration in dog (four animals per dose) at dose 0.39 mg/kg. The class given is functional, Canis lupus familiaris. The method in brief:
as §1

In experiment [3] the test system is Canis familiaris. Put plainly: sodium excretion collected at 1-24 h time after oral administration in dog (four animals per dose) at dose 6.25 mg/kg. It is filed as functional, Canis lupus familiaris. The method, boiled down: as §1
For experiment [4], the system named is Canis familiaris. Description: Urinary excretion collected at 1-6 hr time after oral administration in dog (four animals per dose) at dose 6.25 mg/kg. It is filed as functional, Canis lupus familiaris, Urine. The method in brief:
as §1

For experiment [5], the system named is Canis familiaris. Description: sodium excretion collected at 7-24 hr time after oral administration in dog (four animals per dose) at dose 6.25 mg/kg. It is filed as functional, Canis lupus familiaris. The method in brief:
as §1

A short description of experiment [6]: It is the ratio, measured as saluretic activity in the dog as concentration of Cl- in urinary excretion (dose 12.5 mg/kg, p.o.) to that of (Na+)+(K+). It is filed as functional, Urine. Conditions: route oral. The method, boiled down:
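Trained male beagles, fasted 24 h with tap water ad libitum. Bladder emptied by catheter, then 20 mL/kg tap water by stomach tube, with 4 mL/kg water at each hourly catheterization up to 8 h. The first 2 h of urine served as control. Oral dosing came after the second catheterization, and 1–6 h urine was pooled. Na⁺ and K⁺ were measured by flame photometry, Cl⁻ argentometrically, in mequiv/kg.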

The test system of experiment [7] is Canis familiaris. Description: Saluretic activity in the dog measured as concentration of Na+ in urinary excretion (2 animals/dose) at a dose of 0.1 mg/Kg, perorally. The class given is functional, Canis lupus familiaris, Urine. The method, boiled down:
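Male beagles trained to rest on a table and to accept stomach tube and catheter. Food withdrawn 24 h before, tap water ad libitum. Bladder emptied by catheter, then 20 mL/kg tap water by stomach tube. Catheterized hourly up to 8 h with 4 mL/kg water orally each time; first 2 h urine served as control. Oral dosing after second catheterization. Pooled 1–6 h urine; Na⁺/K⁺ by flame photometry, Cl⁻ argentometrically.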

Experiment [8] has as its system Canis familiaris. Description: sodium excretion collected at 7-24 hr time after oral administration in dog (four animals per dose) dosed at 0.39 mg/kg. The class given is functional, Canis lupus familiaris. The method, boiled down: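 Trained male beagles, food withdrawn 24 h beforehand with tap water ad libitum. Bladder emptied by catheter, then 20 mL/kg tap water by stomach tube. Catheterized hourly (up to 8 h) with 4 mL/kg water orally each time. First 2 h of urine served as control. Compound given orally after second catheterization. Na⁺ measured flame-photometrically, in mequiv/kg.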

Experiment [9] deals with Canis familiaris. Put plainly: sodium excretion collected at 1-24 hr time after oral administration in dog (four animals per dose) dosed at 3.12 mg/kg. The class given is functional, Canis lupus familiaris. The method, boiled down: as §1
Experiment [10] relates to Canis familiaris. Put plainly: sodium excretion collected at 1-6 h time after oral administration in dog (four animals per dose) dosed at 0.05 mg/kg. The class given is functional, Canis lupus familiaris. The method in brief: as §1
Experiment [11] relates to Canis familiaris. Description: urinary excretion collected at 7-24 hr time after oral administration in dog (four animals per dose) dosed at 0.05 mg/kg. It is filed as functional, Canis lupus familiaris, Urine.
The test system of experiment [12] is Canis familiaris. Put plainly: urinary excretion collected at 7-24 hr time after oral administration in dog (four animals per dose) dosed at 3.12 mg/kg. It is filed as functional, Canis lupus familiaris, Urine.

In the case of `NS(=O)(=O)c1cc(S(=O)(=O)[O-])c(NCc2ccco2)cc1Oc1ccccc1.[Na+]`, the Urinary excretion was 78.9 mL/kg in experiment [1] and 75.4 mL/kg in [4]. The Na+ excretion in experiment [2] was found to be 0.47 mequiv kg-1; in [3], 8.55 mequiv kg-1; in [5], 1.98 mequiv kg-1. Further, the Ratio in experiment [6] amounted to 0.95. The compound further yielded a Saluretic activity in [7] of 0.18 m equiv 5hr-1 kg-1.

Take `CN(c1ccccc1)c1cc(NCc2ccco2)c(S(=O)(=O)[O-])cc1S(N)(=O)=O.[Na+]`: the Na+ excretion came to 0.55 mequiv kg-1 in experiment [8], 6.48 mequiv kg-1 in experiment [9] and 1.29 mequiv kg-1 in experiment [10]. Moreover, the values for the Urinary excretion in [11] and in experiment [12] were 10.1 mL/kg and 40.8 mL/kg, respectively.
